In the library only some 1.3% were active in any assay of this set; here they are far more common.
S100A4 MyoIIA = blocks human S100A4 binding to myosin IIA peptide; P26447; S100A4/TAMRA-MyoIIA peptide fluorescence polarization; inhibition, % at 10.7 µM; 0.14% of 360,000 active; AID 652163;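 active = mean inhibition of at least 70% across replicates, with every replicate also reaching that level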
Target sequence (P26447 whole entry, looked up): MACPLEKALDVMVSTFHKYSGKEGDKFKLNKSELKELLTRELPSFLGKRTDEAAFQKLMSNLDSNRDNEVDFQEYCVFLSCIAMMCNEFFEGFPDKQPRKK
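Compound dosing: one dose per compound; test system: human S100A4 monomer with TAMRA-labelled myosin IIA peptide; probe or stimulus: TAMRA-labelled myosin IIA heavy-chain peptide probe, 5 nM; medium: HEPES buffer with Ca2+, pH 7.2; schedule: 5 min incubation before reading; benchmarks: neutral control DMSO, positive control TFP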
RAD52 anneal inh = blocks human RAD52 DNA annealing. inhibition, % at 18.7 µM. recombinant RAD52 DNA annealing, FRET fluorescence. 0.46% of 360,000 active;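 active = every replicate showing at least 50% inhibition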
RAD54 branch = inhibitors of human RAD54 branch migration. RAD54 Holliday junction branch migration, FAM/BHQ fluorescence. 0.14% of 360,000 active. Q92698. inhibition, % at 10.4 µM;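 active = mean normalized replicate activity at least 40 and at least half of replicates scoring 40 or more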;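 note: 0% = median of neutral control wells and 100% = median of positive control wells; inhibitors cause a drop in the FAM fluorescence signal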
AF4-AF9 inh = inhibitors of human MLL-AF4/AF9 interaction; P42568; AlphaScreen, biotin-AF4 peptide binding to FLAG-AF9; inhibition, % at 10 µM; 0.47% of 350,000 active; AID 651704;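 active = every replicate reaching a set inhibition limit, whatever the replicate mean, cut at about 25% in these data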;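 note: 0% = plate neutral control median and 100% = total signal loss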
GSIS activator = GLuc luminescence reporter in INS-1E cells, primary screen for activators of glucose-dependent secretion of insulin. INS-1E GLuc reporter insulin secretion, 2-3 h. activation, % at 16.6 µM. 0.61% of 370,000 active. AID 743287;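 active = lowest replicate activation of at least 40%, so every replicate reaches that level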;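 note: 0% = median of neutral control wells and 100% = median of IBMX positive control wells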
Starred values were filed as active, the others as inactive; · = no result given.

SMILES	S100A4 MyoIIA	RAD52 anneal inh	RAD54 branch	AF4-AF9 inh	GSIS activator
CC(C)N=C(N)N=C(N)Nc1ccc(Cl)cc1	4.6	-9.8	7.2	-5.5	·
CNC(=O)C[C@@H]1CC[C@@H]2[C@H](COc3ccc(NC(=O)Nc4ccccc4OC)cc3C(=O)N2C)O1	-2.7	-3.7	2.3	-2.2	4.9
COc1ccccc1-c1cccc2[nH]c3c(c12)CCN1C(=O)[C@H]2[C@H](C)ON(C)[C@H]2C[C@@H]31	-12.7	-33.5	·	·	-6.3
Cc1cccc(S(=O)(=O)N2C[C@H](O)COC[C@H]3O[C@H](CC(=O)Nc4ccc(-c5ccccc5)cc4)CC[C@@H]32)c1	-5.2	4.1	1.4	-6.1	-18.0
C[C@@H]1CN([C@H](C)CO)C(=O)Cc2cc(NC(=O)c3ccncc3)ccc2O[C@H]1CN(C)C(=O)Nc1ccccc1	-19.1	-111.4	10.9	6.9	·
C[C@@H]1CN([C@@H](C)CO)C(=O)c2ccccc2-c2ccccc2CO[C@@H]1CN(C)Cc1cccc(C(F)(F)F)c1	13.9	22.8	·	0.4	237.0
CCOC(=O)C/C(=N\Nc1ncnc2ccccc12)c1ccccc1	-5.7	-14.4	-3.8	-3.1	9.9
C/C=C/c1ccc([C@@H]2[C@H](CO)N(C(=O)CC)C23CN(CCC(F)(F)F)C3)cc1	-23.6	7.7	·	5.2	-9.3
CCCNC(=O)N[C@H]1C=C[C@@H](CC(=O)N2CCN(C)CC2)O[C@@H]1CO	124.9*	-1.1	-12.7	6.4	9.1
COc1ccc(NC(=O)Cc2c(SC)c3ccccc3n2Cc2ccccc2)cc1	·	·	·	·	97.0*
CC(C)CN(C(=O)C1CCCCC1)C1CCS(=O)(=O)C1 (centres undefined)	4.2	-1.9	-0.1	-3.4	41.3*
O=C(C[C@@H]1C=C[C@@H](NC(=O)C2CC2)[C@@H](CO)O1)NCC1CC1	-1.4	4.5	-9.1	1.5	20.8
CC=Cc1ccc2n(c1=O)C[C@@H]1N[C@H]2[C@H](C(=O)NC2CCCCC2)[C@H]1CO (mixture of isomers)	81.4*	7.8	13.6	-2.7	4.6
Cc1ccc(C)c(N(C(=O)c2csnn2)C(C(=O)NC2CCCCC2)c2ccccn2)c1 (centres undefined)	-4.7	-5.8	-2.8	37.3*	8.2
Cc1ccc(NC(=O)CCC(=O)N/N=C/c2ccc(O)cc2O)cc1	-11.2	-14.1	-6.0	1.6	-3.9
O=C(/C=C/c1ccccc1)c1ccc(NC2=NCCCS2)cc1	1.6	26.9	-3.6	10.1	17.3
CCCC(=O)Nc1ccc2c(c1)C(=O)N(C)[C@H]1CC[C@H](CC(=O)NCCc3ccncc3)O[C@@H]1CO2	-31.7	7.0	4.0	2.2	·
COc1ccc(C(=O)N=C2CCC(C#N)=C3c4cc(OC)c(OC)cc4CCN23)cc1	·	·	·	·	109.4*
CCOC(=O)CSC1=C(C#N)C(c2ccc(C)o2)CC(=O)N1 (centres undefined)	-2.8	-16.6	-2.3	29.8*	28.9
CCN(CC)c1ccc(/C=N/N2CCN(Cc3ccccc3Cl)CC2)cc1	14.5	0.3	10.9	26.1*	-27.9
Cc1ccc2c(c1)c(-c1ccccc1)nc1nncn12	-7.7	-46.9	-2.1	-4.3	46.4*
CC(=O)Nc1c(C(=O)C2CC2)oc2ccccc12	-4.7	-11.7	8.1	16.5	49.7*
c1nc(N2CCOCC2)c2c3c(sc2n1)CCCC3	5.0	-7.3	-4.9	·	40.6*
CC(C)(C)c1nc2ccc(Cl)cn2c1CC1CCCCC1	-0.5	-18.5	6.5	-0.5	52.7*
CCOc1cc(/C=C/c2cccc[n+]2C)ccc1OCC(=O)Nc1ccc(C)cc1	2.0	-5.3	14.1	4.8	1.5
CC1(C(=O)NCc2ccccc2)Cc2c(-c3ccccc3)ccnc2O1 (centres undefined)	1.1	-7.1	2.1	-4.6	-12.9
COc1ccc2c3c([nH]c2c1)[C@@H](CO)N(Cc1ccccc1OC)CC31CN(S(=O)(=O)c2ccccc2)C1	0.3	-13.9	·	-0.7	8.4
COc1ccc(S(=O)(=O)N2CCC3(CC2)CN(Cc2ccccc2OC)[C@@H](CO)c2[nH]c4cc(OC)ccc4c23)cc1	-1.9	52.2*	·	-2.6	16.0

Screening results from PubChem.
